This is an account of results in publication PMC8851646 (ACS Omega, 2022).

SMILES strings stand for the structures. Converted amounts (≈) assume the structure as drawn. Like-named read-outs stand apart in the source and are kept apart here.

The subject of data set [1] is K. pneumoniae NB29017 co-cultured with T. pyriformis. In words: T. pyriformis/K. pneumoniae. It is filed as cell-based, Klebsiella pneumoniae. Particulars: for activity in the Tp/Kp assay: manual pilot screens and D1 analog set.
Data set [2] concerns K. pneumoniae wbbM mutant (NB29018) co-cultured with T. pyriformis. In words: Tp/Kp co-culture assay with cell surface-defective wbbM mutant. In kind it is cell-based, Klebsiella pneumoniae. The following applies: Tp threshold 4625–18,500 Tp/mL.
For data set [3], the system named is Staphylococcus aureus. In words: Antibacterial MIC, Gram-positive control. It is filed as cell-based. Particulars: read-out: MIC Sa.
Data set [4] is described as follows: Red blood cell hemolysis. The following applies: sheep, erythrocytes from defibrinated sheep blood, pH 7.5. In kind it is cell-based, sheep.
A short description of data set [5]: Cytotoxicity in K562 cells. In kind it is cell-based. The following applies: human.
The subject of data set [6] is K. pneumoniae NB29017. In words: Qualitative inhibition of mucoid appearance of colonies on solid LB agar. In kind it is cell-based, Klebsiella pneumoniae. The following applies: 4 fully mucoid, 0 nonmucoid, by eye. Put shortly:
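Test compound dissolved in DMSO (12.8 mg/mL stock) and mixed into melted LB agar at 0–16 μg/mL final, then set in six-well plates. Mucoid wild-type NB29017 streaked for single colonies in each well. Plates incubated 18 h at 37 °C, then 2 h at 4 °C. Mucoid appearance scored by eye from 0 (none) to 4 (normal hypermucoid).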

Where [7] appears, read: read-out: IC50 Tp/Kp, Table 1, freshly dissolved powder, top concentration 20 μM.
The mark [8] stands for this setting: read-out: Tp/Kp IC50, Table 2, expressed as μg/mL for comparison to agar values.

Consider `Oc1nc(S)nnc1-c1cccs1` [B1, OC1N=C(S)N=NC=1C2=CC=CS2], for which the “activity in the Tp/Kp assay” value in data set [1] is recorded as “active”.
Regarding `COc1nc(SC)nnc1C` [Di, COc1nc(nnc1C)SC], the “activity in the Tp/Kp assay” value in data set [1] was “inactive”.
With `Cc1cc(O)c(C)c(O)c1C(=O)O` [compound 9, Cc1cc(O)c(C)c(O)c1C(O)=O], the “activity in the Tp/Kp assay” value in data set [1] is “active”.
`O=C(O)c1ccccc1O` [compound 10, OC(=O)c1ccccc1O]: the “activity in the Tp/Kp assay” value in data set [1] is “active”.
For the molecule `Cc1cccc(O)c1C(=O)O` [compound 16, Cc1cccc(O)c1C(O)=O], in data set [1], the “activity in the Tp/Kp assay” value is on record as “active”.
Take `Cc1nnc(-c2ccccc2)nc1O` [compound 34, Cc1nnc(nc1O)c2ccccc2]: the “activity in the Tp/Kp assay” value in data set [1] was “active”. Further, in data set [2], the “activity in the Tp/Kp wbbM assay” value is “retained activity”.
In the case of `Cc1nnc(SCC(=O)Nc2ccc(Br)cc2)nc1O` [compound 35, Cc1nnc(nc1O)SCC(=O)Nc2ccc(Br)cc2], the “activity in the Tp/Kp assay” value in data set [1] is recorded as “active”. In addition, the “activity in the Tp/Kp wbbM assay” value in data set [2] is “retained activity”.
Take `CCOc1ccc2nc(NC(=O)c3cc(=O)c4ccc(C)cc4o3)sc2c1` [compound 65, CCOc4ccc3N=C(NC(=O)C2=CC(=O)c1ccc(C)cc1O2)Sc3c4]: the minimal inhibitory concentration (MIC) in data set [3] was above 128 µg/mL. Also, the hemolysis at 1 h in data set [4] came out at 1.5%. The IC50 is above 168000 nM in data set [5], 70 nM in data set [1] (setting [7]) and 0.03 µg/mL in data set [1] (setting [8]). The “qualitative score on solid medium” value in data set [6] (1 μg/mL compound in agar) turned out to be 2; in data set [6] (2 μg/mL compound in agar), 2; in data set [6] (4 μg/mL compound in agar), 2; in data set [6] (8 μg/mL compound in agar), 2; in data set [6] (16 μg/mL compound in agar), 1.
Consider `O=C(Nc1nnc(Cl)s1)c1ccco1` [compound 67, O=C(NC1=NN=C(Cl)S1)C2=CC=CO2], for which the minimal inhibitory concentration (MIC) in data set [3] was above 128 µg/mL. This molecule also came in with a hemolysis at 1 h in data set [4] of 1.5%. For the same molecule, the figures for the IC50 in data set [5], in data set [1] (setting [7]) and in data set [1] (setting [8]) were above 557000 nM, 490 nM and 0.11 µg/mL, respectively. Besides, the “qualitative score on solid medium” value was found to be 1 in data set [6] (1 μg/mL compound in agar); 0 in data set [6] (2 μg/mL compound in agar); 0 in data set [6] (4 μg/mL compound in agar); 0 in data set [6] (8 μg/mL compound in agar); 0 in data set [6] (16 μg/mL compound in agar).
Consider `Cc1cc(C)c2c(=O)cc(C(=O)Nc3nc4ccc(F)cc4s3)oc2c1` [compound 68, Cc2cc(C)c1C(=O)C=C(Oc1c2)C(=O)NC4=Nc3ccc(F)cc3S4], for which, in data set [3], the MIC was above 128 µg/mL. In data set [4], the hemolysis at 1 h was determined as 2.2%. Also, the IC50 was above 348000 nM in data set [5] and 910 nM in data set [1] (setting [7]). Also, the “qualitative score on solid medium” value was determined as 3 in data set [6] (1 μg/mL compound in agar); 3 in data set [6] (2 μg/mL compound in agar); 1 in data set [6] (4 μg/mL compound in agar); 1 in data set [6] (8 μg/mL compound in agar); 1 in data set [6] (16 μg/mL compound in agar).
With `COc1ccc(Br)c(/C=N/NC(=O)COc2ccc(-c3ccccc3)cc2)c1` [compound 69, COc3ccc(Br)c(/C=N/NC(=O)COc1ccc(cc1)c2ccccc2)c3], in data set [3], the MIC is above 128 µg/mL. In addition, in data set [4], the hemolysis at 1 h was found to be 4.1%. Also, the figures for the IC50 in data set [5] and in data set [1] (setting [7]) were above 291000 nM and 50 nM, respectively. Moreover, the “qualitative score on solid medium” value in data set [6] (1 μg/mL compound in agar), in data set [6] (2 μg/mL compound in agar), in data set [6] (4 μg/mL compound in agar), in data set [6] (8 μg/mL compound in agar) and in data set [6] (16 μg/mL compound in agar) was 0 in each case.
For the molecule `O=C(/C=C/c1ccccc1)Nc1ccc(C(=O)Nc2nccs2)cc1` [compound 70, O=C(/C=C/c1ccccc1)Nc2ccc(cc2)C(=O)NC3=NC=CS3], the MIC in data set [3] is above 128 µg/mL. Further, in data set [4], the hemolysis at 1 h was 17.6%. Besides, the IC50 was above 367000 nM in data set [5] and 1100 nM in data set [1] (setting [7]). The “qualitative score on solid medium” value in data set [6] (1 μg/mL compound in agar) is given as 3; in data set [6] (2 μg/mL compound in agar), 1; in data set [6] (4 μg/mL compound in agar), 0; in data set [6] (8 μg/mL compound in agar) it was 0; in data set [6] (16 μg/mL compound in agar), 0.
In the case of `CC12CC3(C)CC(C(=O)O)(C1)CC(C(=O)O)(C2)C3` [compound 73, CC12CC3(C)CC(C1)(CC(C2)(C3)C(O)=O)C(O)=O], the minimal inhibitory concentration (MIC) in data set [3] is above 128 µg/mL. In addition, the hemolysis at 1 h in data set [4] stood at 2.8%. In addition, the results for the IC50 in data set [5] and in data set [1] (setting [7]) were above 508000 nM and 1100 nM, respectively. The “qualitative score on solid medium” value came to 4 in data set [6] (1 μg/mL compound in agar); 3 in data set [6] (2 μg/mL compound in agar); 3 in data set [6] (4 μg/mL compound in agar); 3 in data set [6] (8 μg/mL compound in agar); 2 in data set [6] (16 μg/mL compound in agar).
As for `CCOc1ccc2nc(NC(=O)c3ccc4ncsc4c3)sc2c1` [compound 74, CCOc4ccc3N=C(NC(=O)c2ccc1N=CSc1c2)Sc3c4], in data set [3], the MIC was above 128 µg/mL. The hemolysis at 1 h in data set [4] was determined as 26.9%. In addition, the IC50 in data set [5] was above 361000 nM; in data set [1] (setting [7]), 370 nM. The “qualitative score on solid medium” value in data set [6] (1 μg/mL compound in agar) was found to be 2; in data set [6] (2 μg/mL compound in agar), 0; in data set [6] (4 μg/mL compound in agar) it was 0; in data set [6] (8 μg/mL compound in agar) it was 0; in data set [6] (16 μg/mL compound in agar), 0.
As to `CCOc1cccc(C(=O)Nc2ccc(-c3nc4ccccc4[nH]3)cc2)c1` [compound 79, CCOc1cccc(c1)C(=O)Nc2ccc(cc2)C4Nc3ccccc3N=4], the MIC in data set [3] was above 128 µg/mL. In data set [4], this molecule came in with a hemolysis at 1 h of 40.6%. Besides, the IC50 in data set [5] amounted to 341000 nM; in data set [1] (setting [7]) it was 1330 nM. Also, the “qualitative score on solid medium” value in data set [6] (1 μg/mL compound in agar), in data set [6] (2 μg/mL compound in agar), in data set [6] (4 μg/mL compound in agar) and in data set [6] (8 μg/mL compound in agar) was 2 in each case.
Consider `CCCCNC(=O)NS(=O)(=O)c1cccs1` [compound 82, CCCCNC(=O)NS(=O)(=O)C1=CC=CS1], for which, in data set [3], the minimal inhibitory concentration (MIC) was above 128 µg/mL. The same molecule returned a hemolysis at 1 h in data set [4] of 7.4%. Besides, the values for the IC50 in data set [5] and in data set [1] (setting [7]) were above 489000 nM and 2580 nM, respectively. The “qualitative score on solid medium” value in data set [6] (1 μg/mL compound in agar) worked out at 4; in data set [6] (2 μg/mL compound in agar) it was 4; in data set [6] (4 μg/mL compound in agar), 3; in data set [6] (8 μg/mL compound in agar) it was 3; in data set [6] (16 μg/mL compound in agar) it was 2.
As to `O=C(O)c1cc(Br)ccc1F` [compound 166, OC(=O)c1cc(Br)ccc1F], the MIC in data set [3] is above 128 µg/mL. This molecule registered a hemolysis at 1 h in data set [4] of 2.5%. In addition, the IC50 was above 584000 nM in data set [5] and 1300 nM in data set [1] (setting [7]).
On the same counts, the results for `CCN(CC)/C(N)=N\c1ccc(NC(=O)c2ccc(C(=O)Nc3ccc(/N=C(\N)N(CC)CC)cc3)cc2)cc1` [compound 170, CCN(CC)/C(/N)=N/c1ccc(cc1)NC(=O)c2ccc(cc2)C(=O)Nc3ccc(cc3)\N=C(\N)/N(CC)CC] are 8 µg/mL (≈ 14.7 µM), 1.9%, 102000 nM and 2200 nM.
The matching figures for `O=[N+]([O-])c1cnc2ccc(Cl)cc2c1O` [compound 182, [O-][N+](=O)c2cnc1ccc(Cl)cc1c2O]: above 128 µg/mL, 2.4%, 75400 nM and 420 nM.
On the same counts, the results for `O=C(CCCN1CCC(O)(c2ccc(Br)cc2)CC1)c1ccc(F)cc1` [compound 185, OC2(CCN(CCCC(=O)c1ccc(F)cc1)CC2)c3ccc(Br)cc3] are above 128 µg/mL, 4.5%, 16500 nM and 850 nM.
As to `COC1C(OC(C)=O)CC(=O)OC(C)CC2OC2/C=C/C(=O)C(C)CC(CC=O)C1OC1OC(C)C(OC2CC(C)(O)C(OC(=O)CC(C)C)C(C)O2)C(N(C)C)C1O` (stereo not shown) [compound 186, COC4C(OC2OC(C)C(OC1CC(C)(O)C(OC(=O)CC(C)C)C(C)O1)C(C2O)N(C)C)C(CC=O)CC(C)C(=O)/C=C/C3OC3CC(C)OC(=O)CC4OC(C)=O], the MIC in data set [3] was determined as 2 µg/mL (≈ 2.38 µM). In addition, the IC50 turned out to be 8540 nM in data set [5] and 5400 nM in data set [1] (setting [7]).
For the molecule `Cc1nc(O)n2ncc(Br)c2n1` [compound 187, CC2=NC1=C(Br)C=NN1C(O)=N2], the MIC in data set [3] was above 128 µg/mL. The hemolysis at 1 h in data set [4] is 2.5%. The IC50 in data set [5] is above 559000 nM; in data set [1] (setting [7]) it was 160 nM.
`C=CC1(C)CC(OC(=O)CSc2ccc(N)cc2)C2(C)C(C)CCC3(CCC(=O)C32)C(C)C1O` (stereo not shown) [compound 191, C=CC4(C)CC(OC(=O)CSc1ccc(N)cc1)C2(C)C(C)CCC3(CCC(=O)C23)C(C)C4O]: the MIC in data set [3] was at most 0.06 µg/mL. This molecule displayed a hemolysis at 1 h in data set [4] of 2%. Besides, the IC50 in data set [5] is 35800 nM; in data set [1] (setting [7]), 3220 nM.
